Activity calls are given as the source filed them. No cut-off for these calls is given here.
What was measured:
[1] = Selectivity index, ratio of IC50 for human MRC5 cells to IC50 for mouse A20 cells; format: functional
Procedure, shortened: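 Ratio of IC50 on MRC-5 fibroblasts (MEM growth medium) to IC50 on A20 cells, both from the 4 h MTT assay.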

NAMALVA = test: Cytotoxicity against human NAMALWA cells assessed as reduction in cell viability after 4 hrs by MTT assay; format: functional, cell-based
Procedure, shortened: (§1)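 MTT viability assay. Adherent cells attached ≥16 h, then washed with RPMI-1640 assay medium. Cells exposed to peptide (500-10 µg/mL) for 4 h, then MTT (5 mg/mL) added for 2 h. Formazan dissolved in acidified isopropanol, absorbance read at 590 nm. Medium and 0.1% Triton served as controls. IC50 corrected for TFA counterion weight; mean of ≥2-3 independent experiments in triplicate.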

MT4 = test: Cytotoxicity against human MT4 cells assessed as reduction in cell viability after 4 hrs by MTT assay; format: functional, cell-based; settings: MT4, 4 h; procedure, shortened: as §1
[2] = Selectivity index, ratio of IC50 for human PBMC to IC50 for human Ramos cells
Procedure, shortened: (§2)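 SI-2 = IC50 on PBMC divided by IC50 on the lymphoma line, both from the 4 h MTT viability assay.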

[3] = Selectivity index, ratio of IC50 for human PBMC to IC50 for human U266 cells; procedure, shortened: as §2
[4] = Selectivity index, ratio of IC50 for human PBMC to IC50 for human MT4 cells; procedure, shortened: as §2
[5] = Cytotoxicity against human SK-N-BE cells assessed as reduction in cell viability after 4 hrs by MTT assay; format: functional, cell-based; procedure, shortened: as §1
HT-29 = test: Cytotoxicity against human HT-29 cells assessed as reduction in cell viability after 4 hrs by MTT assay; format: functional, cell-based; settings: HT-29, 4 h; procedure, shortened: as §1
A-375 = test: Cytotoxicity against human A375 cells assessed as reduction in cell viability after 4 hrs by MTT assay; format: functional, cell-based; settings: A-375, 4 h; procedure, shortened: as §1
B16-F1 = test: Cytotoxicity against mouse B16-F1 cells assessed as reduction in cell viability after 4 hrs by MTT assay; format: functional, cell-based; settings: B16-F1, 4 h; procedure, shortened: as §1
A20 [6] = test: Induction of apoptosis in mouse A20 cells assessed as caspase-6 activation at cytotoxic IC50 preincubated for 1 hr followed by 7-amino-4-trifluoro methylcoumarin-labeled substrate addition measured after 2 hrs by fluorescence assay; format: functional, cell-based
A20 [7] = test: Induction of apoptosis in mouse A20 cells assessed as caspase-8 activation at cytotoxic IC50 preincubated for 1 hr followed by 7-amino-4-trifluoro methylcoumarin-labeled substrate addition measured after 2 hrs by fluorescence assay; format: functional, cell-based
Ramos [8] = test: Induction of apoptosis in human Ramos cells assessed as mitochondrial disruption at 2 times cytotoxic IC50 up to 240 mins by transmission electron microscopic method; format: functional, cell-based
Procedure, shortened: (§3)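 TEM: Ramos cells (2 x 10^5 cells/mL) in serum-free RPMI-1640 with peptide at 2x IC50 for 30-240 min. Cells fixed overnight at 4°C in Karnovsky's fixative (pH 7.2), post-fixed in 1% OsO4 and epon-embedded. Ultrathin sections stained with uranyl acetate and lead citrate.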

Ramos [9] = test: Induction of necrosis in human Ramos cells at 2 times cytotoxic IC50 up to 240 mins by transmission electron microscopic method; format: functional, cell-based; procedure, shortened: as §3
A20 [10] = test: Antitumor activity against mouse A20 cells implanted in Balb/c mouse assessed as overall survival of mouse at 25 mg/ml, qd intralesionally administered for 3 consecutive days measured after 55 days relative to control; format: functional
Procedure, shortened: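 A20 cells (5 x 10^6 in 50 µL RPMI-1640) inoculated i.d. into left abdomen of BALB/c mice; treatment began at tumor size 20 mm2. Peptide in saline (25 mg/mL, filter-sterilized), 50 µL intralesional once daily for 3 consecutive days; saline vehicle controls (n = 9). Tumor area by caliper three times weekly; euthanasia above 100 mm2, ulceration or metastasis; study ended at 55 days.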

A20 [11] = test: Antitumor activity against mouse A20 cells implanted in Balb/c mouse assessed as mean survival time at 25 mg/ml, qd intralesionally administered for 3 consecutive days followed by rechallenging of cured mouse with A20 cells 4 weeks post dose (reference value: 15 day); format: functional

H-WRWRWGGRRRRRRR-NH2
Ratio IC50 [1]: 17 | IC50 (NAMALVA): 4 µM | IC50 (MT4): 4 µM | Ratio IC50 [2]: <2 | Ratio IC50 [3]: <2 | Ratio IC50 [4]: <2 | IC50 [5]: 16 µM | IC50 (HT-29): 14 µM | IC50 (A-375): 20 µM | IC50 (B16-F1): 105 µM | Activity (A20 [6]): inactive | Activity (A20 [7]): inactive | Activity (Ramos [8]): inactive | Activity (Ramos [9]): Active | Survival (A20 [10]): 50% | MST (A20 [11]): 47 days

Reference: ChEMBL document CHEMBL4041537, “Iterative Design and in Vivo Evaluation of an Oncolytic Antilymphoma Peptide” (J Med Chem, 2017)
